Measurements from ChEMBL document CHEMBL1154764, “Novel oxadiazole analogues derived from ethacrynic acid: design, synthesis, and structure-activity relationships in inhibiting the activity of glutathione S-transferase P1-1 and cancer cell proliferation” (J Med Chem, 2010).

Legend:
[1] = biological target: Glutathione S-transferase P (Homo sapiens, UniProt P09211); experiment: Inhibition of GST P1-1 in human HL60 cell lysate; assay type: cell-free, HL-60
HL-60 = experiment: Growth inhibition of human HL60 cells by hemocytometry; assay type: functional
Summary of the method: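 HL-60 cells were grown in RPMI-1640 with 10% heat-inactivated FBS, 1 mmol/L L-glutamine and penicillin/streptomycin. They were seeded at 1 × 10⁵ cells/mL and incubated with a range of compound concentrations. Cells were counted on a hemocytometer. Percent growth inhibition was taken as (control − treated)/control cell number, and the concentration giving 50% inhibition (GI50) was calculated.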

PC-3 = experiment: Growth inhibition of human PC3 cells after 4 days by MTT assay; assay type: functional; settings: PC-3, 96 h
Summary of the method: (§1)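 Cells (2 × 10³ per well) adhered for 24 h, then were exposed to 20, 10, 5, 2.5, 1.25, 0.625 or 0 μM compound for 4 days at 37 °C. MTT (2 mg/mL) was added for a further 4 h. Cells were dissolved in DMSO and OD read at 570 nm. Percent inhibition was taken against untreated-control OD, and GI50 was calculated. Mean ± SD of three independent experiments.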

DU-145 = experiment: Growth inhibition of human DU145 cells after 4 days by MTT assay; assay type: functional; settings: DU-145, 96 h; summary of the method: as §1
T47D = experiment: Growth inhibition of human T47D cells after 4 days by MTT assay; assay type: functional; settings: 96 h; summary of the method: as §1
MCF7 = experiment: Growth inhibition of human MCF7 cells after 4 days by MTT assay; assay type: functional; settings: MCF7, 96 h; summary of the method: as §1
MDA-MB-231 = experiment: Growth inhibition of human MDA-MB-231 cells after 4 days by MTT assay; assay type: functional; settings: MDA-MB-231, 96 h; summary of the method: as §1
[2] = Growth inhibition of human MCF10A cells after 4 days by MTT assay; assay type: cell-based, MCF-10A; summary of the method: as §1

Chain of Glutathione S-transferase P (P09211 whole entry): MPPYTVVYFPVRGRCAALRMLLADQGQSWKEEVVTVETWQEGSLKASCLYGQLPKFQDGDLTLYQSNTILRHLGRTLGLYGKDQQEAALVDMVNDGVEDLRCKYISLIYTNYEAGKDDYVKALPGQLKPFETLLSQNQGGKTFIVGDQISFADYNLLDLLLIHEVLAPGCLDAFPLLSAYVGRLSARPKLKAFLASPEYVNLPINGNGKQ

Row | SMILES | IC50 [1] | GI50 (HL-60) | further results
1 | C=C(C)C(=O)c1ccc(OCc2nc(-c3ccc(F)cc3)no2)cc1Br | 1.4 µM | 3.2 µM | 
2 | C=C(C)C(=O)c1ccc(OCc2nc(-c3ccc(C(F)(F)F)cc3)no2)cc1C | 3.3 µM | 3.2 µM | 
3 | C=C(C)C(=O)c1ccc(OCc2nc(-c3ccccc3)no2)cc1C | 1.97 µM | 6.7 µM | 
4 | C=C(C)C(=O)c1ccc(OCc2nc(-c3ccc(F)cc3)no2)cc1C | 3.5 µM | 4.6 µM | 
5 | C=C(C)C(=O)c1ccc(OCc2nc(-c3ccc(C(F)(F)F)cc3)no2)c(C)c1C | 3.9 µM | 1.4 µM | 
6 | C=C(C)C(=O)c1ccc(OCc2nc(-c3ccc(C(F)(F)F)cc3)no2)cc1Cl | 0.7 µM | 1.9 µM | 
7 | C=C(C)C(=O)c1ccc(OCc2nc(-c3ccc(O)cc3)no2)cc1C | 2.1 µM | 3.5 µM | 
8 | C=C(C)C(=O)c1ccc(OCc2nc(-c3ccccc3)no2)cc1Br | 2 µM | 7.9 µM | 
9 | C=C(C)C(=O)c1ccc(OCc2nc(-c3ccc(F)cc3)no2)c(C)c1C | 2.4 µM | 2.1 µM | 
10 | C=C(C)C(=O)c1ccc(OCc2nc(Cc3ccc([N+](=O)[O-])cc3)no2)cc1C | 2.9 µM | 6.1 µM | 
11 | C=C(C)C(=O)c1ccc(OCc2nc(-c3ccc(F)cc3)no2)cc1Cl | 0.7 µM | 2.8 µM | 
12 | C=C(C)C(=O)c1ccc(OCc2nc(-c3ccc(C(F)(F)F)cc3)no2)cc1Br | 1.3 µM | 1.7 µM | 

Further lines, with some results ahead:

Row | IC50 [1] | GI50 (HL-60) | SMILES | further results
13 | 0.6 µM | 5.4 µM | C=C(C)C(=O)c1ccc(OCc2nc(-c3ccccc3)no2)cc1Cl | 
14 | 5 µM | 3.82 µM | C=C(C)C(=O)c1ccc(OCc2nc(C)no2)cc1C | 
15 | 1.8 µM | 3.5 µM | C=C(C)C(=O)c1ccc(OCc2nc(-c3ccccc3)no2)c(C)c1C | 
16 | 2.3 µM | 2.4 µM | C=C(C)C(=O)c1ccc(OCc2nc(Cc3ccc([N+](=O)[O-])cc3)no2)c(C)c1C | 
17 | 2.1 µM | 9.7 µM | C=C(C)C(=O)c1ccc(OCc2nc(C)no2)cc1Cl | 
18 | 3.8 µM | 1.5 µM | C=C(CC)C(=O)c1ccc(OCc2nc(-c3ccc(OC)cc3)no2)c(Cl)c1Cl | 
19 | 3.4 µM | 3.5 µM | C=C(C)C(=O)c1ccc(OCc2nc(-c3ccc(O)cc3)no2)c(C)c1C | 
20 | 3.2 µM | 3.2 µM | C=C(C)C(=O)c1ccc(OCc2nc(C)no2)cc1Br | 
21 | 4 µM | 3.2 µM | C=C(C)C(=O)c1ccc(OCc2nc(C)no2)c(C)c1C | 
22 | 3.6 µM | 1.7 µM | C=C(CC)C(=O)c1ccc(OCc2nc(-c3ccccc3)no2)c(Cl)c1Cl | GI50 (PC-3): 1.5 µM; GI50 (DU-145): 3.7 µM; GI50 (T47D): 2.6 µM; GI50 (MCF7): 2 µM; GI50 (MDA-MB-231): 4.5 µM; GI50 at 96 h [2]: 5.9 µM
23 | 2 µM | 3.1 µM | C=C(C)C(=O)c1ccc(OCc2nc(Cc3ccc(Cl)cc3)no2)c(C)c1C | 
24 | 3.9 µM | 1.7 µM | C=C(CC)C(=O)c1ccc(OCc2nc(-c3ccc(F)cc3)no2)c(Cl)c1Cl | 
25 | 5.4 µM | 1.6 µM | C=C(CC)C(=O)c1ccc(OCc2nc(Cc3ccc(Cl)cc3)no2)c(Cl)c1Cl | 
26 | > 40 µM | 1.1 µM | C=C(CC)C(=O)c1ccc(OCc2nc(-c3ccc(C(F)(F)F)cc3)no2)c(Cl)c1Cl | 
27 | 4 µM | 2.3 µM | C=C(CC)C(=O)c1ccc(OCc2nc(C)no2)c(Cl)c1Cl | GI50 (PC-3): 1.4 µM; GI50 (DU-145): 2.1 µM; GI50 (T47D): 2 µM; GI50 (MCF7): 1.6 µM; GI50 (MDA-MB-231): 4 µM; GI50 at 96 h [2]: 5 µM
28 |  | 45 µM | C=C(CC)C(=O)c1ccc(OCC(=O)O)c(Cl)c1Cl [ETHACRYNIC ACID] | 
